Measurements gathered from unrelated publications.
Effect on: cell growth or viability

`Nc1ccn([C@@H]2O[C@H](CO)[C@@H](O)[C@@H]2O)c(=O)n1` gave an inhibition of 50% (FaDu; CCK-8; 40 nM, 96 h).
`CC1(C)C(=O)NC2=C1C(=O)C(=O)c1ccccc12` gave an IC50 of 4200 nM (FaDu; 72 h).
`CC(=O)Nc1cccc(-n2c(=O)n(C3CC3)c(=O)c3c(Nc4ccc(I)cc4F)n(C)c(=O)c(C)c32)c1` gave a viability of 38.8% (SW-620; resazurin; 6.25 nM, 72 h).
With `CN(C)CC[C@@H](c1ccc(Cl)cc1)c1ccccn1` the IC50 was greater than 20000 nM (FaDu; 72 h).
`C[C@]12CC[C@@H]3c4ccc(O)cc4CC[C@H]3[C@@H]1CC[C@@H]2O` gave an EC90 of 213000 nM (CAPAN-1; ATP luminescence; 72 h).
`CC(C)C[C@H](NC(=O)[C@H](Cc1ccccc1)NC(=O)c1cnccn1)B(O)O` has an IC50 of 25 nM (SAOS-2; ATP luminescence).
The EC50 of `C[C@H](Nc1ccc2c(c1)OCCn1cc(N3C(=O)OC[C@H]3C(F)F)nc1-2)C(N)=O` is reported as 108 nM (HCC1954; 5 days).
`CN1CCN(C(=O)[C@H](CCCN[C@@H]2C[C@H]2c2ccc(F)cc2)NC(=O)c2ccc(-n3ccnn3)cc2)CC1` gave an EC50 of 31.1 nM (TF-1a; resazurin; 96 h).
The EC50 of `Cc1nc(NC(=O)N2CCC[C@H]2C(N)=O)sc1-c1ccnc(C(C)(C)C(F)(F)F)c1` is reported as 1130 nM (HCC1954; 5 days).
With `COc1cc(Nc2nccc(-c3cnn4nc(OC)ccc34)n2)cc(C(F)(F)F)c1` the IC50 was 320 nM (SAOS-2; ATP luminescence).
The EC50 of `N[C@H]1CC[C@H](N[C@@H]2C[C@H]2c2ccccc2)CC1` is reported as 0.09 nM (TF-1a; resazurin; 96 h).
`COc1cccc2c1C(=O)c1c(O)c3c(c(O)c1C2=O)C[C@@](O)(C(=O)CO)C[C@@H]3O[C@H]1C[C@H](N)[C@H](O)[C@H](C)O1` has an IC90 of greater than 20000 nM (SUM159; MTT; 48 h).
`COc1ccc(-c2c(-c3ccc(C#N)c(F)c3)nc(N3CCC(N)CC3)n(C)c2=O)cc1F` has an EC50 of 7.87 nM (TF-1a; resazurin; 96 h).
`CC/C(=C(\c1ccccc1)c1ccc(OCCN(C)C)cc1)c1ccccc1` gave an EC90 of 28400 nM (CAPAN-1; ATP luminescence; 72 h).
